# Assay results taken from ChEMBL document CHEMBL4052700, “Synthesis and biological evaluation of JL-A7 derivatives as potent ABCB1 inhibitors” (Bioorg Med Chem, 2017).
# Where a name gives a salt, the structure may show the parent alone.
# Tests used:
# Type in all cases: cell-based
# K562 = assay: Cytotoxicity against human K562 cells after 48 hrs by MTT assay; settings: K562, 48 h
# In short: (§1)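 K562 (parental) and K562/A02 (ADM-resistant, ABCB1-overexpressing) cells, 1×10^4/well, grown 24 h. A graded dose of compound in medium was added, then 48 h at 37 °C under 5% CO2. MTT was added for 4 h at 37 °C and absorbance read at 570 nm. IC50 was taken from dose–response curves.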
# K562/A02 = assay: Cytotoxicity against human K562/A02 cells after 48 hrs by MTT assay; settings: K562/A02, 48 h; in short: as §1
# [1] = molecular target: T1, ATP-dependent translocase ABCB1 (Homo sapiens, UniProt P08183); assay: Inhibition of ABCB1 in human K562/A02 cells assessed as potentiation of adriamycin-induced cytotoxicity by measuring reduction in ADR IC50 at 5 uM measured after 48 hrs by MTT assay relative to ADR alone
# In short: (§2)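 K562/A02 cells in RPMI 1640 with 10% FBS, 1×10^4/well, grown 24 h. Graded ADM was given with the modulator (0.025–5.0 µM), 48 h at 37 °C, 5% CO2. MTT 4 h, A570. ADM IC50 came from dose–response curves. RF = ADM IC50 without modulator / IC50 with modulator. Triplicates, three independent runs, mean ± SD.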
# [2] = molecular target: T1, ATP-dependent translocase ABCB1; assay: Inhibition of ABCB1 in human K562/A02 cells assessed as potentiation of adriamycin-induced cytotoxicity by measuring ADR IC50 treated for 48 hrs followed by compound washout measured after 12 hrs by MTT assay relative to ADR alone
# In short: (§3)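 Duration of reversal in K562/A02 cells. After modulator exposure, cells were tested without washout or after modulator removal followed by 0, 6, 12 or 24 h in drug-free medium. ADM IC50 was then found by MTT. RF = IC50 without modulator / IC50 with modulator. Two to three experiments, mean ± SD.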
# [3] = molecular target: T1, ATP-dependent translocase ABCB1; assay: Inhibition of ABCB1 in human K562/A02 cells assessed as potentiation of adriamycin-induced cytotoxicity by measuring ADR IC50 treated for 48 hrs followed by compound washout measured after 24 hrs by MTT assay relative to ADR alone; in short: as §3
# [4] = molecular target: T1, ATP-dependent translocase ABCB1; assay: Inhibition of ABCB1 in human K562/A02 cells assessed as potentiation of adriamycin-induced cytotoxicity by measuring ADR IC50 treated for 48 hrs followed by compound washout measured immediately by MTT assay relative to ADR alone; in short: as §3
# [5] = molecular target: T1, ATP-dependent translocase ABCB1; assay: Inhibition of ABCB1 in human K562/A02 cells assessed as potentiation of adriamycin-induced cytotoxicity by measuring ADR IC50 treated for 48 hrs followed by compound washout measured after 6 hrs by MTT assay relative to ADR alone; in short: as §3
# [6] = molecular target: T1, ATP-dependent translocase ABCB1; assay: Inhibition of ABCB1 in human K562/A02 cells assessed as potentiation of adriamycin-induced cytotoxicity by measuring reduction in ADR IC50 measured after 48 hrs by MTT assay relative to ADR alone; in short: as §2
# [7] = molecular target: T1, ATP-dependent translocase ABCB1; assay: Inhibition of ABCB1 in human K562/A02 cells assessed as potentiation of adriamycin-induced cytotoxicity by measuring reduction in ADR IC50 at 1 uM measured after 48 hrs by MTT assay relative to ADR alone; in short: as §2
# [8] = molecular target: T1, ATP-dependent translocase ABCB1; assay: Inhibition of ABCB1 in human K562/A02 cells assessed as increase in doxorubicin accumulation after 90 mins by rhodamine123 staining based flow cytometric analysis; settings: 1.5 h
# [9] = molecular target: T1, ATP-dependent translocase ABCB1; assay: Inhibition of ABCB1 in human K562/A02 cells assessed as potentiation of adriamycin-induced cytotoxicity by measuring reduction in ADR IC50 at 0.25 uM measured after 48 hrs by MTT assay relative to ADR alone; in short: as §2
# [10] = molecular target: T1, ATP-dependent translocase ABCB1; assay: Inhibition of ABCB1 in human K562/A02 cells assessed as potentiation of adriamycin-induced cytotoxicity by measuring reduction in ADR IC50 at 0.05 uM measured after 48 hrs by MTT assay relative to ADR alone; in short: as §2
# [11] = molecular target: T1, ATP-dependent translocase ABCB1; assay: Inhibition of ABCB1 in human K562/A02 cells assessed as potentiation of adriamycin-induced cytotoxicity measured after 48 hrs by MTT assay; in short: as §2
# [12] = molecular target: T1, ATP-dependent translocase ABCB1; assay: Inhibition of ABCB1 in human K562/A02 cells assessed as potentiation of adriamycin-induced cytotoxicity by measuring reduction in ADR IC50 at 2.5 uM measured after 48 hrs by MTT assay relative to ADR alone; in short: as §2
# [13] = molecular target: T1, ATP-dependent translocase ABCB1; assay: Potency index, ratio of compound effect to verapamil effect for inhibition of ABCB1 in human K562/A02 cells assessed as increase in adriamycin accumulation at 5 uM
# In short: (§4)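 ADM was then added at 20 µM for 90 min. Cells were washed three times with PBS at 4 °C. Retained intracellular ADM mean fluorescence intensity was read by fluorescence spectrophotometer. Three independent experiments, mean ± SD.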
# [14] = molecular target: T1, ATP-dependent translocase ABCB1; assay: Inhibition of ABCB1 in human K562/A02 cells assessed as increase in adriamycin accumulation at 0.5 to 2.5 uM pretreated for 60 mins followed by ADR addition after 90 mins by fluorescence spectrophotometric method; settings: 1.5 h; in short: as §4
# [15] = molecular target: T1, ATP-dependent translocase ABCB1; assay: Inhibition of ABCB1 in human K562/A02 cells assessed as potentiation of adriamycin-induced cytotoxicity by measuring reduction in ADR IC50 at 5 uM measured after 48 hrs by MTT assay relative to JL-A7
# [16] = molecular target: T1, ATP-dependent translocase ABCB1; assay: Inhibition of ABCB1 in human K562/A02 cells assessed as rhodamine123 efflux after 90 mins by flow cytometric analysis (reference value: 0.0231 +/- 0.0058 /s); settings: 1.5 h
# [17] = molecular target: T1, ATP-dependent translocase ABCB1; assay: Inhibition of ABCB1 in human K562/A02 cells assessed as increase in adriamycin accumulation pretreated for 60 mins followed by ADR addition after 90 mins by fluorescence spectrophotometric method; settings: 1.5 h; in short: as §4
# [18] = molecular target: T1, ATP-dependent translocase ABCB1; assay: Inhibition of ABCB1 in human K562/A02 cells assessed as potentiation of adriamycin-induced cytotoxicity by measuring reduction in ADR IC50 at 0.5 uM measured after 48 hrs by MTT assay relative to ADR alone; in short: as §2
# [19] = molecular target: T1, ATP-dependent translocase ABCB1; assay: Inhibition of ABCB1 in human K562/A02 cells assessed as potentiation of adriamycin-induced cytotoxicity by measuring reduction in ADR IC50 at 5 uM measured after 48 hrs by MTT assay relative to verapamil
# [20] = molecular target: T1, ATP-dependent translocase ABCB1; assay: Inhibition of ABCB1 in human K562/A02 cells assessed as potentiation of adriamycin-induced cytotoxicity by measuring reduction in ADR IC50 at 0.1 uM measured after 48 hrs by MTT assay relative to ADR alone; in short: as §2
# [21] = molecular target: T1, ATP-dependent translocase ABCB1; assay: Inhibition of ABCB1 in human K562/A02 cells assessed as potentiation of adriamycin-induced cytotoxicity by measuring reduction in ADR IC50 at 5 uM measured after 48 hrs by MTT assay relative to tariquidar
# [22] = molecular target: T1, ATP-dependent translocase ABCB1; assay: Inhibition of ABCB1 in human K562/A02 cells assessed as potentiation of adriamycin-induced cytotoxicity by measuring reduction in ADR IC50 at 0.025 uM measured after 48 hrs by MTT assay relative to ADR alone; in short: as §2
# T1 sequence (P08183 whole entry): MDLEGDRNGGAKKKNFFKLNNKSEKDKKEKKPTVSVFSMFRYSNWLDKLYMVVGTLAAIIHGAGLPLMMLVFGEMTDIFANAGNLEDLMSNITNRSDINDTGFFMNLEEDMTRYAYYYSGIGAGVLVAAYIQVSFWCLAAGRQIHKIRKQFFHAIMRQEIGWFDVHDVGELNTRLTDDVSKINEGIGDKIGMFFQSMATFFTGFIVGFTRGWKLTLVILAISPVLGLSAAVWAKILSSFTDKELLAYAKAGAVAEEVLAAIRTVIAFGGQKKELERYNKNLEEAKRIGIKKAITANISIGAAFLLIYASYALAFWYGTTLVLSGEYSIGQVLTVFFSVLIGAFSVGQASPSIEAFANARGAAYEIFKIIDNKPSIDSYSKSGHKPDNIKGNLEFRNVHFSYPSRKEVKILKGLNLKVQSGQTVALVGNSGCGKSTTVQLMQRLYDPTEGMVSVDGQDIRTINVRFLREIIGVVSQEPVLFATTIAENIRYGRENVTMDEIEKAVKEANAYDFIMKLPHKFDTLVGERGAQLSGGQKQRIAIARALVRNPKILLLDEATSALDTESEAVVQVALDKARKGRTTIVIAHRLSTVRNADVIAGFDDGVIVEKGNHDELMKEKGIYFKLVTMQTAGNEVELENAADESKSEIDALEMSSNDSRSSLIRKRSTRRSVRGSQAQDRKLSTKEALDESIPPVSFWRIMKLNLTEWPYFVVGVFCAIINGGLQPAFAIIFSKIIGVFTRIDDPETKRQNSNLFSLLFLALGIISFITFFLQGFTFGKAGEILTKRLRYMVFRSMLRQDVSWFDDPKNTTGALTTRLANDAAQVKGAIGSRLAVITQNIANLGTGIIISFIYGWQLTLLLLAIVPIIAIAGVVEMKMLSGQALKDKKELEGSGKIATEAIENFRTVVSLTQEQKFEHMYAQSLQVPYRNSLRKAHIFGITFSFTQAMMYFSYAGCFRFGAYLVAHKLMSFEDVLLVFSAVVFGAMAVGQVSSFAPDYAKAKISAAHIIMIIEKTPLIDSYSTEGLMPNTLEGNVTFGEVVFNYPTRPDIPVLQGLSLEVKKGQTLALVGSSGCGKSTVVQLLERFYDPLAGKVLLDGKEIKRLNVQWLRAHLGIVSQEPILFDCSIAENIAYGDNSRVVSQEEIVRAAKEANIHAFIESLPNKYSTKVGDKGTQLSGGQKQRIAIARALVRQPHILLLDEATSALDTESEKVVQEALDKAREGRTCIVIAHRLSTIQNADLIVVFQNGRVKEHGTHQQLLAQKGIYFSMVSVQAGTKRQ
smiles,measurement,setting,value
COc1cc2c(cc1OC)CN(CCn1cc(COc3ccccc3NC(=O)c3ccc(C(C)(C)C)cc3)nn1)CC2,IC50,K562,> 100 µM
same,IC50,K562/A02,> 100 µM
same,fold change (FC),[1],28.2
COc1cc2c(cc1OC)CN(CCc1ccc(NC(=O)c3cc(OC)c(OC)cc3NC(=O)c3cnc4ccccc4c3)cc1)CC2,fold change (FC),[2],6.1
same,IC50,K562,31.6 µM
same,fold change (FC),[3],3.55
same,IC50,K562/A02,27.2 µM
same,fold change (FC),[4],16.86
same,fold change (FC),[5],10.37
same,fold change (FC),[1],49.1
same,fold change (FC),[6],31.98
COc1cc2c(cc1OC)CN(CCn1cc(COc3ccccc3C(=O)Nc3cccc([N+](=O)[O-])c3)nn1)CC2,IC50,K562,> 100 µM
same,IC50,K562/A02,> 100 µM
same,fold change (FC),[1],3.5
CCCCc1ccc(NC(=O)c2ccccc2OCc2cn(CCN3CCc4cc(OC)c(OC)cc4C3)nn2)cc1,IC50,K562,> 100 µM
same,IC50,K562/A02,> 100 µM
same,fold change (FC),[1],15.5
COc1ccc(NC(=O)c2ccccc2OCc2cn(CCN3CCc4cc(OC)c(OC)cc4C3)nn2)cc1OC,IC50,K562,> 100 µM
same,IC50,K562/A02,> 100 µM
same,fold change (FC),[1],12.4
COc1cccc(NC(=O)c2ccccc2OCc2cn(CCN3CCc4cc(OC)c(OC)cc4C3)nn2)c1,IC50,K562,> 100 µM
same,IC50,K562/A02,> 100 µM
same,fold change (FC),[1],5.6 to 11.1
COc1cc2c(cc1OC)CN(CCn1cc(COc3ccccc3C(=O)Nc3cccc(Cl)c3)nn1)CC2,IC50,K562,87.4 µM
same,IC50,K562/A02,> 100 µM
same,fold change (FC),[1],4.3
COc1cc2c(cc1OC)CN(CCn1cc(COc3ccccc3C(=O)Nc3ccc(C)cc3)nn1)CC2,IC50,K562,> 100 µM
same,IC50,K562/A02,> 100 µM
same,fold change (FC),[1],12.6
COc1cc2c(cc1OC)CN(CCn1cc(COc3ccccc3C(=O)Nc3cccc(C)c3)nn1)CC2,IC50,K562,> 100 µM
same,IC50,K562/A02,> 100 µM
same,fold change (FC),[1],8
COc1cc2c(cc1OC)CN(CCn1cc(COc3ccccc3C(=O)Nc3ccc(OC(F)(F)F)cc3)nn1)CC2,IC50,K562,> 100 µM
same,IC50,K562/A02,> 100 µM
same,fold change (FC),[1],21.4
COc1cc2c(cc1OC)CN(CCn1cc(COc3ccccc3C(=O)Nc3ccccc3[N+](=O)[O-])nn1)CC2,IC50,K562,> 100 µM
same,IC50,K562/A02,> 100 µM
same,fold change (FC),[1],3.6
COc1cc2c(cc1OC)CN(CCn1cc(COc3ccccc3C(=O)Nc3ccccc3)nn1)CC2,IC50,K562,> 100 µM
same,IC50,K562/A02,> 100 µM
same,fold change (FC),[1],3.8
COc1cc2c(cc1OC)CN(CCn1cc(COc3ccccc3C(=O)Nc3ccc([N+](=O)[O-])cc3)nn1)CC2,IC50,K562,> 100 µM
same,IC50,K562/A02,> 100 µM
same,fold change (FC),[1],4.6
COc1cc2c(cc1OC)CN(CCn1cc(COc3ccccc3C(=O)Nc3ccc(Cl)cc3)nn1)CC2,IC50,K562,> 100 µM
same,IC50,K562/A02,> 100 µM
same,fold change (FC),[1],14
COc1cc2c(cc1OC)CN(CCn1cc(COc3ccccc3C(=O)Nc3ccc(C(C)(C)C)cc3)nn1)CC2,fold change (FC),[7],7.5
same,inhibition (INH),[8],Dose-dependent effect
same,fold change (FC),[2],4.93
same,IC50,K562,> 100 µM
same,fold change (FC),[3],2.96
same,IC50,K562/A02,> 100 µM
same,fold change (FC),[9],2.4
same,fold change (FC),[10],1.4
same,inhibition (INH),[11],Dose-dependent effect
same,fold change (FC),[12],13.5
same,Ratio,[13],1.4
same,fold change (FC),[4],11.83
same,inhibition (INH),[14],Active
same,fold change (FC),[15],<= 31.4
same,K,[16],0.0067 s⁻¹
same,inhibition (INH),[17],Dose-dependent effect
same,fold change (FC),[5],8.16
same,fold change (FC),[18],3.9
same,fold change (FC),[19],<= 31.4
same,fold change (FC),[20],1.6
same,fold change (FC),[21],<= 31.4
same,fold change (FC),[1],33.5
same,fold change (FC),[22],1.4
same,fold change (FC),[6],40.34
COc1cc2c(cc1OC)CN(CCn1cc(COc3ccccc3C(=O)Nc3ccccc3C)nn1)CC2,IC50,K562,> 100 µM
same,IC50,K562/A02,> 100 µM
same,fold change (FC),[1],4.4
COc1ccc(NC(=O)c2ccccc2OCc2cn(CCN3CCc4cc(OC)c(OC)cc4C3)nn2)cc1,IC50,K562,79.2 µM
same,IC50,K562/A02,> 100 µM
same,fold change (FC),[1],11.6
COc1cc2c(cc1OC)CN(CCn1cc(COc3ccccc3C(=O)Nc3cc(OC)c(OC)c(OC)c3)nn1)CC2,IC50,K562,> 100 µM
same,IC50,K562/A02,> 100 µM
same,fold change (FC),[1],3
COc1cc2c(cc1OC)CN(CCn1cc(COc3ccccc3C(=O)Nc3ccc(F)cc3)nn1)CC2,IC50,K562,> 100 µM
same,IC50,K562/A02,> 100 µM
same,fold change (FC),[1],11.7
COc1ccc(CCN(C)CCCC(C#N)(c2ccc(OC)c(OC)c2)C(C)C)cc1OC (stereo not drawn),inhibition (INH),[8],Dose-dependent effect
same,inhibition (INH),[14],Active
COc1cccc2c1C(=O)c1c(O)c3c(c(O)c1C2=O)C[C@@](O)(C(=O)CO)C[C@@H]3O[C@H]1C[C@H](N)[C@H](O)[C@H](C)O1 [DOXORUBICIN HYDROCHLORIDE],IC50,K562,4.29 µM
same,IC50,K562/A02,96.9 µM
same,fold change (FC),[1],1
